ChEMBL document CHEMBL4145463, “New insights into structure-activity relationship of ipomoeassin F from its bioisosteric 5-oxa/aza analogues” (Eur J Med Chem, 2018)

What was measured:
[1] = tested on: MCF7; test: Cytotoxicity against human MCF7 cells assessed as reduction in cell viability after 72 hrs by MTT assay; format: functional, cell-based; settings: MCF7, 72 h
[2] = tested on: MDA-MB-231; test: Cytotoxicity against human MDA-MB-231 cells assessed as reduction in cell viability after 72 hrs by Alamar Blue assay; format: functional, cell-based; settings: MDA-MB-231, 72 h
How it was run: (§1)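 Cells were seeded at 5,000 per well and preincubated 24 h at 37 °C in 5% CO2. They were then exposed for 72 h to gradient dilutions in complete DMEM/HIGH medium, made from 10 mM DMSO stocks, with DMSO below 0.5%. Fresh medium with 10% AlamarBlue was incubated 3 h and read at 580 nm (620 nm reference). Viability was taken versus DMSO-treated cells, and IC50 was fitted from viability–concentration plots; triplicate.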

[3] = tested on: MCF-10A; test: Cytotoxicity against human MCF10A cells assessed as reduction in cell viability after 72 hrs by Alamar Blue assay; format: cell-based; how it was run: as §1
[4] = tested on: Panel NCI-60 (60 carcinoma cell lines); test: Growth inhibition of human NCI60 cells after 48 hrs by SRB assay; format: functional
[5] = tested on: HT-29; test: Cytotoxicity against human HT-29 cells after 72 hrs; format: functional, cell-based; settings: HT-29, 72 h
[6] = tested on: A2780; test: Cytotoxicity against human A2780 cells after 72 hrs; format: functional, cell-based; settings: A2780, 72 h
[7] = Cytotoxicity against human H522-T1 cells after 72 hrs; format: functional, cell-based; settings: H522-T1, 72 h
[8] = tested on: U-937; test: Cytotoxicity against human U937 cells after 72 hrs; format: functional, cell-based; settings: U-937, 72 h
[9] = tested on: MDA-MB-435; test: Cytotoxicity against human MDA-MB-435 cells after 72 hrs; format: functional, cell-based; settings: MDA-MB-435, 72 h
[10] = tested on: L929; test: Cytotoxicity against mouse L929 cells after 72 hrs; format: cell-based; settings: L929, 72 h
[11] = tested on: HeLa; test: Cytotoxicity against human HeLa cells after 72 hrs; format: functional, cell-based

Structure (SMILES): C/C=C(\C)C(=O)O[C@@H]1[C@@H](O)[C@@H]2O[C@H]3[C@H](O[C@@H](CCCCC)C/C=C\CCOC(=O)CCC(=O)OC[C@@H](O2)[C@H]1OC(=O)/C=C/c1ccccc1)O[C@H](C)[C@H](OC(C)=O)[C@@H]3O
- IC50 [1]: 0.817 µM
- IC50 [2]: 0.26 µM

Structure (SMILES): C/C=C(\C)C(=O)O[C@@H]1[C@@H](O)[C@@H]2O[C@H]3[C@H](O[C@@H](CCCCC)CCCCCOC(=O)CCC(=O)OC[C@@H](O2)[C@H]1OC(=O)/C=C/c1ccccc1)O[C@H](C)[C@H](OC(C)=O)[C@@H]3O
- IC50 [1]: 0.0812 µM
- IC50 [2]: 0.0315 µM
- IC50 [3]: 0.0269 µM

Structure (SMILES): C/C=C(\C)C(=O)O[C@@H]1[C@@H](O)[C@@H]2O[C@H]3[C@H](O[C@@H](CCCCC)CCCCCCC(=O)CCC(=O)OC[C@@H](O2)[C@H]1OC(=O)/C=C/c1ccccc1)O[C@H](C)[C@H](OC(C)=O)[C@@H]3O
- GI50 [4]: 0.03 µM
- IC50 [5]: 0.0042 µM
- IC50 [6]: 0.036 µM
- IC50 [7]: 0.0129 µM
- IC50 [8]: 0.0026 µM
- IC50 [3]: 0.0051 µM
- IC50 [9]: 0.0094 µM
- IC50 [10]: 0.0074 µM

Structure (SMILES): C/C=C(\C)C(=O)O[C@@H]1[C@@H](O)[C@H](O[C@H]2[C@H](O[C@@H](CCCCC)CCCCC/N=C3/CCC(=O)O3)O[C@H](C)[C@H](OC(C)=O)[C@@H]2O)O[C@H](COC(=O)/C=C/c2ccccc2)[C@H]1O
- IC50 [1]: > 25 µM
- IC50 [2]: > 25 µM

Structure (SMILES): C/C=C(\C)C(=O)O[C@@H]1[C@@H](O)[C@@H]2O[C@H]3[C@H](O[C@@H](CCCCC)CCCCOC(=O)CCC(=O)OC[C@@H](O2)[C@H]1OC(=O)/C=C/c1ccccc1)O[C@H](C)[C@H](OC(C)=O)[C@@H]3O
- IC50 [1]: 0.711 µM
- IC50 [2]: 0.29 µM

Structure (SMILES): C/C=C(\C)C(=O)O[C@@H]1[C@@H](O)[C@@H]2O[C@H]3[C@H](O[C@@H](CCCCC)CCCCCNC(=O)CCC(=O)OC[C@@H](O2)[C@H]1OC(=O)/C=C/c1ccccc1)O[C@H](C)[C@H](OC(C)=O)[C@@H]3O
- IC50 [1]: 0.351 µM
- IC50 [2]: 0.0487 µM
- IC50 [3]: 0.0752 µM

Structure (SMILES): C/C=C(\C)C(=O)O[C@@H]1[C@@H](O)[C@@H]2O[C@H]3[C@H](O[C@@H](CCCCC)C/C=C/CCOC(=O)CCC(=O)OC[C@@H](O2)[C@H]1OC(=O)/C=C/c1ccccc1)O[C@H](C)[C@H](OC(C)=O)[C@@H]3O
- IC50 [1]: 3.28 µM
- IC50 [2]: 0.808 µM

Structure (SMILES): C/C=C(\C)C(=O)O[C@@H]1[C@@H](O)[C@@H]2O[C@H]3[C@H](O[C@@H](CCCCC)CCCCCN(C)C(=O)CCC(=O)OC[C@@H](O2)[C@H]1OC(=O)/C=C/c1ccccc1)O[C@H](C)[C@H](OC(C)=O)[C@@H]3O
- IC50 [1]: 0.0692 µM
- IC50 [2]: 0.0144 µM
- IC50 [3]: 0.0175 µM

Structure (SMILES): C/C=C(\C)C(=O)O[C@@H]1[C@@H](O)[C@@H]2O[C@H]3[C@H](O[C@@H](CCCCC)CC=CCCCC(=O)CCC(=O)OC[C@@H](O2)[C@H]1OC(=O)/C=C/c1ccccc1)O[C@H](C)[C@H](OC(C)=O)[C@@H]3O (mixture of isomers)
- IC50 [1]: 0.307 µM
- IC50 [2]: 0.0683 µM
- IC50 [3]: 0.0272 µM

Structure (SMILES): C/C=C(\C)C(=O)O[C@@H]1[C@@H](O)[C@@H]2O[C@H]3[C@H](O[C@@H](CCC)CCCCCCC(=O)CCC(=O)OC[C@@H](O2)[C@H]1OC(=O)/C=C/c1ccccc1)O[C@H](C)[C@H](OC(C)=O)[C@@H]3O [IPOMOEASSIN A]
- IC50 [11]: 0.064 µM
- IC50 [5]: 0.0461 µM
- IC50 [7]: 0.109 µM
- IC50 [8]: 0.0202 µM
- IC50 [9]: 0.0426 µM
- IC50 [10]: 0.0778 µM

Structure (SMILES): C/C=C(\C)C(=O)O[C@@H]1[C@@H](O)[C@@H]2O[C@H]3[C@H](O[C@@H](CCC)CCCCCCC(=O)CCC(=O)OC[C@@H](O2)[C@H]1OC(=O)/C=C/c1ccccc1)O[C@H](C)[C@H](O)[C@@H]3O [IPOMOEASSIN B]
- IC50 [11]: 2.5 µM
- IC50 [5]: 0.396 µM
- IC50 [7]: 1.07 µM
- IC50 [8]: 0.134 µM
- IC50 [9]: 2.7 µM

Structure (SMILES): C/C=C(\C)C(=O)O[C@@H]1[C@@H](O)[C@@H]2O[C@H]3[C@H](O[C@@H](CCC)CCCCC[C@H](O)C(=O)CCC(=O)OC[C@@H](O2)[C@H]1OC(=O)/C=C/c1ccccc1)O[C@H](C)[C@H](OC(C)=O)[C@@H]3O [IPOMOEASSIN C]
- IC50 [11]: 1.5 µM
- IC50 [10]: > 1 µM

Structure (SMILES): C/C=C(\C)C(=O)O[C@@H]1[C@@H](O)[C@@H]2O[C@H]3[C@H](O[C@@H](CCC)CCCCC[C@H](OC(C)=O)C(=O)CCC(=O)OC[C@@H](O2)[C@H]1OC(=O)/C=C/c1ccccc1)O[C@H](C)[C@H](OC(C)=O)[C@@H]3O [IPOMOEASSIN D]
- IC50 [11]: 0.032 µM
- IC50 [5]: 0.0118 µM
- IC50 [7]: 0.0232 µM
- IC50 [8]: 0.0079 µM
- IC50 [9]: 0.0199 µM
- IC50 [10]: 0.135 µM

Structure (SMILES): C/C=C(\C)C(=O)O[C@@H]1[C@@H](O)[C@@H]2O[C@H]3[C@H](O[C@@H](CCC)CCCCC[C@H](OC(C)=O)C(=O)CCC(=O)OC[C@@H](O2)[C@H]1OC(=O)/C=C/c1ccccc1)O[C@H](C)[C@H](O)[C@@H]3O [IPOMOEASSIN E]
- IC50 [11]: 4.3 µM
- IC50 [5]: 0.393 µM
- IC50 [7]: 0.967 µM
- IC50 [8]: 0.163 µM
- IC50 [9]: 1.63 µM
- IC50 [10]: > 1 µM
